GalR3 antag = GalR3 antagonists in HEK293 cells, primary screen, cell-based, fluorescence readout | Galanin receptor type 3 (Homo sapiens), O60755 | HEK293 GalR3-CNG cAMP membrane potential fluorescence; galR3 body fused to GalR1 C-terminus | inhibition, % at 3 µM | 360,000 tested, 0.44% active | AID 651719, 2012;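 active = inhibition above the screen-wide average plus 3 SD, cut at about 13% in these data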;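 note: forskolin and galanin both at EC90 stimulate the cells; cAMP rise reported by CNG channel membrane potential dye signal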
Target sequence (O60755 1-299 limits assumed): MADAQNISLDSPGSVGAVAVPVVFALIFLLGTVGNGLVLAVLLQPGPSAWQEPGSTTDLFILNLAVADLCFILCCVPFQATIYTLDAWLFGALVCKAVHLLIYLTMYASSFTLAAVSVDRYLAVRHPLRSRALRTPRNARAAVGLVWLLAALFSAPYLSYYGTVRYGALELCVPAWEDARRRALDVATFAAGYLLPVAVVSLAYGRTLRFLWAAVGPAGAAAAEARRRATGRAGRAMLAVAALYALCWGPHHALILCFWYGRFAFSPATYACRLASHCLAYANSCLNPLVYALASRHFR
MC4R antag cAMP = MC4R antagonists of cAMP signaling, primary screen, cell-based, TR-FRET, antagonist arm of biased-ligand search | MC4R-expressing cells, MTII-stimulated cAMP, LANCE TR-FRET | inhibition, % at 6.5 µM | 360,000 tested, 0.48% active | AID 540295, 2011;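 active = inhibition above its plate's cutoff, the mean of tested wells on that plate plus 3 SD, cut at about 29% in these data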
Target sequence (P32245 whole entry, looked up): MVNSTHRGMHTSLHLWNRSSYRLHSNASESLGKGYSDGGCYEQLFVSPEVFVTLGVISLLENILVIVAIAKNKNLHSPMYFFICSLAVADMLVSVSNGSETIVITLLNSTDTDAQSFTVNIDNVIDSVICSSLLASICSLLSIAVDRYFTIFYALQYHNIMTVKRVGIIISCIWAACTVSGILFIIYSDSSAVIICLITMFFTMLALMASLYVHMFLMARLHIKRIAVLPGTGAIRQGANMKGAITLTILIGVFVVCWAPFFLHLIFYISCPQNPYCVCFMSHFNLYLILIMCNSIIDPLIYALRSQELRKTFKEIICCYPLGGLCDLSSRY
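System: U2OS-MC4R stable cell line; Technique: Eu-cAMP/anti-cAMP TR-FRET, emission 671 nm; Repeats: single well per compound; Also added: Melanotan II; Dosing: one concentration, 6.5 µM nominal; Schedule: 30-min compound, 1-h challenge, 1-h detection, room temperature.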
Efflux pump mplx = inhibitors of Candida efflux pumps in yeast, primary screen, S. cerevisiae, Nile Red, multiplex. S. cerevisiae Candida pump triplex. inhibition, % at 10 µM. 330,000 tested, 0.44% active. AID 485275, 2010;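 active = plate passing quality check with inhibition over a set limit, or well fluorescence over plate mean plus 4 SD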;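 note: Nile Red retained in pooled yeast measured as flow cytometry median fluorescence; higher means more Nile Red kept so more efflux inhibition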
MC4R ag barr = MC4R agonists recruiting beta-arrestin, primary screen, cell-based, luminescence, agonist arm of biased-ligand search. Melanocortin receptor 4 (Homo sapiens), P32245. U2OS MC4R beta-arrestin complementation; percent of melanotan II response, DMSO zero. activation, % at 8.9 µM. 360,000 tested, 0.98% active. AID 540308, 2011;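 active = activation above a per-plate cutoff, the mean activation of sample wells on that plate plus 3 SD, cut at about 8% in these data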
Calb FLC = C. albicans growth inhibition with fluconazole, primary screen, CaCi-2 strain, Alamar Blue fluorescence; C. albicans CaCi-2 + fluconazole, 48 h; 300,000 tested, 0.57% active; growth inhibition, % (test concentration not listed);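 active = growth inhibition above about 58% in most replicates, limit read from the data, passing the limit was not always enough; inconclusive = exactly half the replicates above a set limit; inactive = most replicates below a set limit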;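 note: all wells also contain fluconazole at 8 µg/ml as a sub-toxic cotreatment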
H9c2 TAG inh = inhibitors of triacylglycerol accumulation, primary screen, cell-based, uHTS, fluorescence, H9c2; H9c2 cells, Nile Red lipid (TAG) fluorescence; cells loaded with 200 µM oleic acid; inhibition, % at 12.5 µM; AID 651582, 2012; 230,000 tested, 0.66% active;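 active = pattern-corrected inhibition of lipid staining of at least 50% with the nuclear-stain viability signal not falling by more than 50%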
Hits are given with their value; i = inactive; ? = inconclusive; nt = not tested or not shown. Shown are actives, neighbours in structure and some others; about 2.9% of the full set was active somewhere.

SMILES	GalR3 antag	MC4R antag cAMP	Efflux pump mplx	MC4R ag barr	Calb FLC	H9c2 TAG inh
O=C1/C(=C/C=C/c2ccco2)SC(=S)N1NS(=O)(=O)c1ccccc1	i	i	1.5	i	nt	i
CN(N=Cc1ccc2c(c1)OCO2)C(=O)c1ccccc1N	i	nt	nt	nt	nt	nt
COc1ccccc1-n1cnc2cc(NCc3cccs3)ccc21	i	i	i	i	i	57.8
Cc1cc(C)cc(NC(=O)CSc2nc(CSc3ccc(Cl)cc3)cc(=O)[nH]2)c1	i	i	i	8.6	i	i
COc1cc(/C=N/NC(=O)C(=O)N2CCCCCC2)ccc1O	i	i	i	i	i	i
CCOc1ccc(C(=O)Nc2nc(C)c(C(=O)OC)s2)cc1	i	i	i	8.3	i	i
C=CCn1c(SCC(=O)NNC(=O)Nc2ccc(C)cc2)nnc1-c1ccccc1	i	i	i	i	i	i
Cc1ccccc1CN1C[C@H]2CON(C)[C@H]2C[C@H]1c1cccc(Br)c1	i	i	nt	i	nt	i
O=C(NCc1ccccc1)C1c2ccccc2Oc2ccccc21	i	i	i	i	117.8	i
CSC(=S)NN=C(C)c1cccc(C)n1	i	i	nt	i	nt	55.4
Cc1cc(N2CCCCC2)n2nc(C)c(-c3ccccc3)c2n1	i	i	i	i	i	i
COc1ccc(C=NCCc2ccc(OC)c(OC)c2)cc1OC	i	i	nt	i	nt	i
CC(=O)Nc1ccc(N(C(=O)Cc2c[nH]c3ccccc23)C(C(=O)NC2CCCCC2)c2ccco2)cc1 (configuration not stated)	i	i	i	i	i	nt
COc1ccc(NC(=O)c2cccs2)cc1NC(=O)c1ccco1	i	i	i	i	i	i
O=C(NNc1ccc(O)cc1)c1ccc(Br)cc1	i	i	i	i	94.9	nt
CCOC(=O)c1c(NC(=O)c2ccco2)sc2c1CCCC2	i	i	i	i	i	i
COC(=O)c1c(-c2cccs2)csc1NC(=O)c1cccnc1	i	i	i	i	94.8	nt
COc1ccc(CSCC(=O)N/N=C/c2ccc(OCC(=O)NCc3ccco3)cc2)cc1	i	i	i	i	i	i
CC(=O)Nc1ccc2c(c1)nc1n2CCN(C(C)c2ccccc2)C1 (configuration not stated)	i	i	i	i	i	i
COc1ccc(-c2ccc(C(=O)NCc3ccc(N4CCN(C)CC4)cc3)c3occc23)c(C)c1	i	i	nt	i	nt	i
COc1ccc(Cl)cc1N(CC(=O)NCc1ccccn1)S(=O)(=O)c1ccc(C)cc1	i	i	nt	i	nt	i
CC(=O)Nc1ccc(N2CC(C)(C)C2=O)cc1	i	i	i	i	71.7	i
Cc1oc(C(C)(C)C)cc1C(=O)Nc1cccc(/C=C\C(=O)O)c1	i	i	i	i	i	nt
Cc1cc(NC(=O)COC(=O)[C@@H](NS(=O)(=O)c2ccc(Br)cc2)C(C)C)no1	i	i	i	i	111	i
O=C(COC(=O)c1cccc2ccccc12)Nc1ncc(C(F)(F)F)cc1Cl	i	i	i	8.7	?	i
SMILES	GalR3 antag	MC4R antag cAMP	Efflux pump mplx	MC4R ag barr	Calb FLC	H9c2 TAG inh
O=C(NCc1ccccc1)C(c1ccc(C(F)(F)F)cc1)n1c(=O)c(-c2cc3ccccc3[nH]2)nc2ccccc21 (configuration not stated)	i	nt	nt	nt	nt	nt
Cc1cc(C)cc(OCC(=O)N/N=C\c2cn(C)nc2C)c1	i	i	i	i	i	nt
CC(C)(C)c1ccc(C(=O)NNc2ccc(F)cc2F)cc1	i	i	i	i	87.4	i
Cc1cccc(NC(=S)NNC(=O)c2cc3c(s2)CCC(C)C3)c1C (configuration not stated)	i	i	i	i	109.6	nt
COC(=O)c1cc2c(c3c4cc(C)ccc4n(S(=O)(=O)c4cccc(C)c4)c13)C(=O)N(Cc1ccc(C(F)(F)F)cc1)C2	i	nt	nt	nt	nt	nt
O=C(NNc1ccc(Cl)cc1)c1c(F)cccc1Cl	i	i	i	i	82.6	i
CCN(CC)CC(=O)Nc1ccc(-c2nc3cc(NC(=O)CN(CC)CC)ccc3o2)cc1	i	i	i	i	i	i
C=CCNC(=S)N/N=C(\C)c1ccccn1	i	i	i	i	115.1	nt
c1ccc(-n2cnnc2SCc2cn3ccsc3n2)cc1	i	i	i	i	i	i
CCOC(=O)c1c(NC(=S)NC)sc2c1CC(C)(C)SC2	i	i	i	i	91	i
Cc1cc(S(=O)(=O)N(Cc2ccccn2)Cc2ccco2)ccc1-n1cnnn1	i	i	i	i	i	nt
Cc1ccc(/C=c2/sc3nnc(-c4ccccc4Cl)n3c2=O)o1	i	i	i	i	i	nt
N#C/C(=N\Nc1cccc([N+](=O)[O-])c1)C(=O)c1ccc(Br)cc1	i	i	i	i	97	i
CC1(C)Oc2ccc3ccc(=O)oc3c2/C(=C/Nc2cccc(O)c2)C1=O	i	i	i	8.6	i	nt
CCC1CCc2c(sc3nc(SCC(=O)NCc4ccco4)n(-c4ccccc4)c(=O)c23)C1 (configuration not stated)	i	i	i	8.7	i	nt
CC1CCC(C(C)C)C(OC(=O)COC(=O)c2ccc(N)cc2)C1 (configuration not stated)	i	i	i	i	i	i
Cc1ccc(N2C(=O)/C(=C\c3ccco3)SC2=S)cc1	i	i	i	10.3	i	i
Cc1oc(-c2ccc(Cl)cc2)nc1CN1CCCC(C(=O)N2CCOCC2)C1 (configuration not stated)	i	i	i	i	i	nt
O=C(Nc1ccc(Br)cc1F)c1ccc2nsnc2c1	i	i	i	8.8	i	nt
Cc1ccc(Cc2cnc(N3C(=N)SC(C)C3=O)s2)cc1 (configuration not stated)	i	i	i	i	81.8	i
Cc1ccc2cc(C3C(C#N)=C(N)Oc4c3ccc3cccnc43)c(=O)[nH]c2c1 (configuration not stated)	nt	i	i	i	87.1	nt
CCN(CC)c1ccc2c(C)c(Cl)c(=O)oc2c1	i	i	i	i	i	i
COC(=O)N1Cc2ccnnc2CC1c1ccccc1-c1ccc(F)cc1 (configuration not stated)	i	nt	nt	nt	nt	nt
CCOc1cccc(-c2cc(-c3n[nH]c(=S)n3CC)c3ccccc3n2)c1	i	i	i	i	69	nt
COc1ccc2c(c1)c1ccccc1n2C	i	i	i	i	i	i
CCN(CC)CCNc1ccc(C)c2sc3ccc(O)cc3c(=O)c12	i	i	nt	i	nt	59.3
